Measurements published in ChEMBL document CHEMBL1157830, “Terpenoids and a flavonoid glycoside from Acacia pennata leaves as hedgehog/GLI-mediated transcriptional inhibitors” (J Nat Prod, 2010).
The source made the active and inactive calls. The rule behind the calls is not given here.

Key:
[1] = system: PANC-1; experiment: Inhibition of Hh/GLI1-mediated PTCH protein expression in human PANC1 cells after 24 hrs by Western blot; type: cell-based
Procedure, shortened: (§1)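 PANC1 cells treated with compounds at various concentrations for 24 h. Lysates run on SDS-PAGE, transferred to PVDF and blocked 1 h in TBST with 5% milk. Primary antibodies (PTCH, BCL-2) 1 h at room temperature, secondary 1 h, then ECL detection. Same procedure as for the HaCaT blots.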

[2] = system: DU-145; experiment: Cytotoxicity against human DU145 cells after 24 hrs by fluorimetric microculture cytotoxicity assay; type: functional, cell-based; details: DU-145, 24 h
Procedure, shortened: (§2)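 Cells plated at 1 × 10^4 per well in RPMI + 10% FBS and preincubated 24 h at 37 °C. Medium then replaced with fresh medium containing a range of compound concentrations at 0.05% DMSO. After 24 h exposure, proliferation measured by fluorometric microculture cytotoxicity assay (FMCA). n = 3, SD; IC50 reported.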

[3] = system: HaCaT; experiment: Inhibition of Hh/GLI1-mediated PTCH protein expression in human HaCaT cells expressing T-Rex system after 24 hrs by Western blot; type: cell-based
Procedure, shortened: (§3)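 HaCaT cells carrying tetracycline-inducible exogenous GLI1 plated at 2 × 10^6 per 10 cm dish for 12 h at 37 °C, then induced with 1 µg/mL tetracycline for 12 h. Medium removed and compounds added at various concentrations for 24 h. Lysates in Tris/NaCl/deoxycholate/EDTA buffer with protease inhibitor run on 5% and 12.5% SDS-PAGE. Immunoblot for PTCH, BCL-2 and GLI1 with ECL detection.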

[4] = system: PANC-1; experiment: Inhibition of Hh/GLI1-mediated PTCH mRNA expression in human PANC1 cells at 4 uM after 24 hrs by RT-PCR; type: cell-based
Procedure, shortened: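 Ptch mRNA from treated and untreated PANC1 cells reverse-transcribed with a two-step qRT-PCR kit. Real-time PCR: 50 °C 2 min, 95 °C 2 min, then 40 cycles of 95 °C 15 s and 60 °C 30 s. Compared with an untreated control; cyclopamine included as positive control.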

[5] = system: PANC-1; experiment: Inhibition of Hh/GLI1-mediated Bcl2 protein expression in human PANC1 cells after 24 hrs by Western blot; type: cell-based; procedure, shortened: as §1
[6] = system: PANC-1; experiment: Cytotoxicity against human PANC1 cells after 24 hrs by fluorimetric microculture cytotoxicity assay; type: functional, cell-based; details: PANC-1, 24 h; procedure, shortened: as §2
[7] = system: PANC-1; experiment: Inhibition of Hh/GLI1-mediated PTCH mRNA expression in human PANC1 cells at 2 and 4 uM after 24 hrs by RT-PCR
[8] = Cytotoxicity against mouse C3H10T1/2 cells after 24 hrs by fluorimetric microculture cytotoxicity assay; type: cell-based; details: C3H 10T1/2, 24 h; procedure, shortened: as §2
[9] = system: HaCaT; experiment: Inhibition of Hh/GLI1-mediated Bcl2 protein expression in human HaCaT cells expressing T-Rex system after 24 hrs by Western blot; type: cell-based; procedure, shortened: as §3
[10] = Inhibition of Hh/GLI1-mediated transcription in human HaCaT cells expressing T-Rex system by luciferase reporter gene assay; type: cell-based
Procedure, shortened: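 HaCaT-GLI1-Luc cells (exogenous GLI1 under tetracycline control, T-REx) seeded at 2 × 10^5 per well. Compounds added after 12 h tetracycline induction, at 0.05% DMSO. GLI-dependent luciferase activity and cell viability read at the same time. n = 3, SD.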

[11] = system: PANC-1; experiment: Inhibition of Hh/GLI1-mediated PTCH mRNA expression in human PANC1 cells at 0.4 uM after 24 hrs by RT-PCR; type: cell-based
Procedure, shortened: (§4)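 PANC1 cells treated, with untreated cells as control. Ptch mRNA was reverse transcribed with a two-step qRT-PCR kit and quantified by real-time PCR: 50 °C for 2 min, 95 °C for 2 min, then 40 cycles of 95 °C for 15 s and 60 °C for 30 s. Expression was compared with the untreated control.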

[12] = system: PANC-1; experiment: Inhibition of Hh/GLI1-mediated PTCH mRNA expression in human PANC1 cells at 0.2 uM after 24 hrs by RT-PCR; type: cell-based; procedure, shortened: as §4

SMILES	inhibition [1]	IC50 [2] [µM]	inhibition [3]	inhibition [4]	inhibition [5]	IC50 [6] [µM]	inhibition [7]	IC50 [8] [µM]	inhibition [9]	IC50 [10] [µM]	inhibition [11]	inhibition [12]
COC(=O)[C@]1(C)CCC[C@]2(C)c3cc4occc4c(C)c3C[C@@H](OC(C)=O)[C@@H]12 [TAEPEENIN D]	Dose-dependent effect	3.4	Dose-dependent effect	Active	Dose-dependent effect	3.2	Active	> 100	Dose-dependent effect	1.6		
CC1=C2C[C@H]3[C@@H](CC=C4C[C@@H](O)CC[C@@]43C)[C@@H]2CC[C@]12O[C@@H]1C[C@H](C)CN[C@H]1[C@H]2C											Active	Active
CC1=C(C)[C@@]2(C)CCCC(C)(C)[C@@H]2CC1	Dose-dependent effect	23.2	Dose-dependent effect		Dose-dependent effect	15.1		> 100	Dose-dependent effect	13.5		
